Measured values reported in ChEMBL document CHEMBL1127574, “Design and synthesis of ellipticinium salts and 1,2-dihydroellipticines with high selectivities against human CNS cancers in vitro” (1994).

How the values were obtained:
Format in all cases: functional
KM12 = assay: Tested in vitro for cytotoxicity in KM12 cell line of Colon Cancer; settings: Homo sapiens, read-out: Log TGI (converted)
How it was run: (§1)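 Compounds dissolved in DMSO, then diluted 500-fold into aqueous medium. The resulting aqueous solutions or suspensions were added to the cultured human tumour cell lines, and the cells were exposed for 48 h. Growth was read colorimetrically in one of two ways: a metabolic assay in which viable cells reduce a tetrazolium salt to a formazan dye, or a protein stain for total cellular protein.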

786-0 = assay: Tested in vitro for cytotoxicity in 786-0 cell line of Renal cancer; settings: Homo sapiens, read-out: Log TGI (converted); how it was run: as §1
CAKI-1 [1] = assay: Tested in vitro for cytotoxicity in CAKI-1 cell line of Renal cancer; settings: Homo sapiens, read-out: Log TGI (converted); how it was run: as §1
COLO 205 = assay: Tested in vitro for cytotoxicity in COLO 205 cell lines; settings: Homo sapiens; how it was run: as §1
SW-620 = assay: Tested in vitro for cytotoxicity in SW-620 cell line of Colon Cancer; settings: Homo sapiens, read-out: Log TGI (converted)
How it was run: (§2)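 Compounds dissolved in DMSO and diluted 500-fold into aqueous medium; aliquots of the resulting solutions or suspensions added to cultured human tumor cells for 48 h. Growth read colorimetrically, either by tetrazolium reduction to formazan by viable cells or by protein staining of total cellular protein.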

SF-539 = assay: Tested in vitro for cytotoxicity in SF-539 cell line of CNS Cancer; settings: Homo sapiens, read-out: Log TGI (converted); how it was run: as §1
SN12C = assay: Tested in vitro for cytotoxicity in SN12C cell line of Renal cancer; settings: Homo sapiens, read-out: Log TGI (converted); how it was run: as §2
HCT-15 = assay: Tested in vitro for cytotoxicity in HCT-15 cell line of Colon Cancer; settings: Homo sapiens, read-out: Log TGI (converted); how it was run: as §1
SK-OV-3 = assay: Tested in vitro for cytotoxicity in SK-OV-3 cell line of Ovarian Cancer; settings: Homo sapiens, read-out: Log TGI (converted); how it was run: as §2
UO-31 = assay: Tested in vitro for cytotoxicity in UO-31 cell line of Renal cancer; settings: Homo sapiens, read-out: Log TGI (converted); how it was run: as §2
A549 [2] = assay: Tested in vitro for cytotoxicity in A549/ATCC cell line of Non-Small Cell Lung Cancer; settings: Homo sapiens, read-out: Log TGI (converted); how it was run: as §1
SR = assay: Tested in vitro for cytotoxicity in SR cell line of Leukemia; settings: Homo sapiens, read-out: Log TGI (converted); how it was run: as §2
OVCAR-4 = assay: Tested in vitro for cytotoxicity in OVCAR-4 cell line of Ovarian Cancer; settings: Homo sapiens, read-out: Log TGI (converted); how it was run: as §1
NCI-H322M = assay: Tested in vitro for cytotoxicity in NCI-H322M cell line of Non-Small Cell Lung Cancer; settings: Homo sapiens, read-out: Log TGI (converted); how it was run: as §1
SF-268 = assay: Tested in vitro for cytotoxicity in SF-268 cell lines; settings: Homo sapiens; how it was run: as §1
HCC 2998 = assay: Tested in vitro for cytotoxicity in HCC2998 cell line of Colon Cancer; settings: Homo sapiens, read-out: Log TGI (converted); how it was run: as §1
DMS-114 [3] = assay: Tested in vitro for cytotoxicity in DMS114 cell lines; settings: Homo sapiens; how it was run: as §1
TK-10 = assay: Tested in vitro for cytotoxicity in TK-10 cell line of Renal cancer; settings: Homo sapiens, read-out: Log TGI (converted); how it was run: as §2
DMS-114 [4] = assay: Tested in vitro for cytotoxicity in DMS114 cell line of Small Cell Lung Cancer; settings: Homo sapiens, read-out: Log TGI (converted); how it was run: as §1
SNB-75 = assay: Tested in vitro for cytotoxicity in SNB-75 cell line of CNS Cancer; settings: Homo sapiens, read-out: Log TGI (converted); how it was run: as §2
CAKI-1 [5] = assay: Tested in vitro for cytotoxicity in CAKI-1 cell lines; settings: Homo sapiens; how it was run: as §1
OVCAR-5 = assay: Tested in vitro for cytotoxicity in OVCAR-5 cell line of Ovarian Cancer; settings: Homo sapiens, read-out: Log TGI (converted); how it was run: as §1
HOP-92 = assay: Tested in vitro for cytotoxicity in HOP-92 cell line of Non-Small Cell Lung Cancer; settings: Homo sapiens, read-out: Log TGI (converted); how it was run: as §1
A549 [6] = assay: Tested in vitro for cytotoxicity in A549/ATCC cell lines; settings: Homo sapiens; how it was run: as §1
LXFL 529 = assay: Tested in vitro for cytotoxicity in LXFL-529 cell line of Non-Small Cell Lung Cancer; settings: Homo sapiens, read-out: Log TGI (converted); how it was run: as §1
DMS-273 = assay: Tested in vitro for cytotoxicity in DMS273 cell line of Small Cell Lung Cancer; settings: Homo sapiens, read-out: Log TGI (converted); how it was run: as §1
HOP-62 = assay: Tested in vitro for cytotoxicity in HOP-62 cell line of Non-Small Cell Lung Cancer; settings: Homo sapiens, read-out: Log TGI (converted); how it was run: as §1
Malme-3M = assay: Tested in vitro for cytotoxicity in MALME-3M cell line of Melanoma; settings: Homo sapiens, read-out: Log TGI (converted); how it was run: as §1
UACC-257 = assay: Tested in vitro for cytotoxicity in UACC-257 cell line of Melanoma; settings: Homo sapiens, read-out: Log TGI (converted); how it was run: as §2
M14 = assay: Tested in vitro for cytotoxicity in M14 cell line of Melanoma; settings: Homo sapiens, read-out: Log TGI (converted); how it was run: as §1
NCI-H460 = assay: Tested in vitro for cytotoxicity in NCI-H460 cell line of Non-Small Cell Lung Cancer; settings: Homo sapiens, read-out: Log TGI (converted); how it was run: as §1

Question: For COc1ccc2[nH]c3c(C)c4c(c(C)c3c2c1)CN(C)C=C4, which TGI (KM12) is on record?
Answer: 15.8 µM

Question: And the TGI (786-0)?
Answer: 12.6 µM

Question: What about the TGI (CAKI-1 [1]) of the same compound?
Answer: 31.6 µM

Question: What about the GI50 (COLO 205) of the same compound?
Answer: 1.32 µM

Question: What about the TGI (SW-620) of the same compound?
Answer: 15.8 µM

Question: And the TGI (SF-539)?
Answer: 2 µM

Question: What about the TGI (SN12C) of the same compound?
Answer: 0.794 µM

Question: And the TGI (HCT-15)?
Answer: > 100 µM

Question: What about the TGI (SK-OV-3) of the same compound?
Answer: 63.1 µM

Question: And the TGI (UO-31)?
Answer: > 100 µM

Question: What about the TGI (A549 [2]) of the same compound?
Answer: 50.1 µM

Question: What about the TGI (SR) of the same compound?
Answer: 63.1 µM

Question: What about the TGI (OVCAR-4) of the same compound?
Answer: 25.1 µM

Question: And the TGI (NCI-H322M)?
Answer: 15.8 µM

Question: What about the GI50 (SF-268) of the same compound?
Answer: 0.186 µM

Question: What about the TGI (HCC 2998) of the same compound?
Answer: 12.6 µM

Question: And the GI50 (DMS-114 [3])?
Answer: 0.525 µM

Question: And the TGI (TK-10)?
Answer: 50.1 µM

Question: And the TGI (DMS-114 [4])?
Answer: 2.51 µM

Question: What about the TGI (SNB-75) of the same compound?
Answer: 0.794 µM

Question: And the GI50 (CAKI-1 [5])?
Answer: 20.1 µM

Question: And the TGI (OVCAR-5)?
Answer: 31.6 µM

Question: And the TGI (HOP-92)?
Answer: 25.1 µM

Question: And the GI50 (A549 [6])?
Answer: 0.993 µM

Question: What about the TGI (LXFL 529) of the same compound?
Answer: 5.01 µM

Question: What about the TGI (DMS-273) of the same compound?
Answer: 12.6 µM

Question: And the TGI (HOP-62)?
Answer: 3.16 µM

Question: And the TGI (Malme-3M)?
Answer: 5.01 µM

Question: And the TGI (UACC-257)?
Answer: 20 µM

Question: What about the TGI (M14) of the same compound?
Answer: 25.1 µM

Question: What about the TGI (NCI-H460) of the same compound?
Answer: 10 µM
